# Experimental data reported in ChEMBL document CHEMBL5674880 (PLoS One, 2018).
# Assays:
# Format in all cases: functional, cell-based
# CWR22R = experiment: Antiproliferative activity against human 22Rv1 cells after 10 days; settings: 22Rv1, 240 h
# Method in brief: (§1)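 Tested as part of a 240-line cancer cell panel (Eurofins Oncopanel); all lines were mycoplasma-negative and STR-verified. Cells were exposed to a compound concentration series in 2D culture for 10 days. The highest concentration was 10 μM or 25 μM, depending on the inhibitor. Antiproliferative IC50 was derived from the mean of three biological replicates.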
# ARH-77 = experiment: Antiproliferative activity against human ARH-77 cells after 10 days; settings: ARH-77, 240 h; method in brief: as §1
# BeWo = experiment: Antiproliferative activity against human BeWo cells after 10 days; settings: 240 h; method in brief: as §1
# BT-20 = experiment: Antiproliferative activity against human BT-20 cells after 10 days; settings: BT-20, 240 h; method in brief: as §1
# [1] = Antiproliferative activity against human C32TG cells after 10 days; settings: 240 h; method in brief: as §1
# [2] = Antiproliferative activity against human CEM/C1 cells after 10 days; settings: CEM/C1, 240 h; method in brief: as §1
# COR-L105 = experiment: Antiproliferative activity against human COR-L105 cells after 10 days; settings: COR-L105, 240 h
# Method in brief: (§2)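 10-day 2D proliferation screen of a broad cancer cell panel (about 240 lines, Eurofins Oncopanel). All lines were mycoplasma negative and STR verified. Compounds were dosed up to a top concentration of 10 μM or 25 μM, depending on the inhibitor. Anti-proliferative IC50 values are the average of three biological replicates.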
# DOHH-2 = experiment: Antiproliferative activity against human DOHH-2 cells after 10 days; settings: DOHH-2, 240 h; method in brief: as §2
# EB-3 = experiment: Antiproliferative activity against human EB-3 cells after 10 days; settings: EB-3, 240 h; method in brief: as §2
# EFM-19 = experiment: Antiproliferative activity against human EFM-19 cells after 10 days; settings: EFM-19, 240 h; method in brief: as §2
# ES-2 = experiment: Antiproliferative activity against human ES2 cells after 10 days; settings: ES-2, 240 h; method in brief: as §2
# G-402 = experiment: Antiproliferative activity against human G-402 cells after 10 days; settings: G-402, 240 h; method in brief: as §2
# [3] = Antiproliferative activity against human HLF cells after 10 days; settings: 240 h; method in brief: as §2
# Hs 294T = experiment: Antiproliferative activity against human Hs 294T cells after 10 days; settings: 240 h; method in brief: as §2
# Hs-578T = experiment: Antiproliferative activity against human Hs 578T cells after 10 days; settings: 240 h; method in brief: as §2
# Hs 695T = experiment: Antiproliferative activity against human Hs 695T cells after 10 days; settings: 240 h; method in brief: as §2
# Hs746T = experiment: Antiproliferative activity against human Hs746T cells after 10 days; settings: 240 h; method in brief: as §2
# HT1197 = experiment: Antiproliferative activity against human HT1197 cells after 10 days; settings: HT1197, 240 h
# Method in brief: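 Cell lines run in the Eurofins Oncopanel broad cancer panel, all mycoplasma-negative and STR-verified. Cells were exposed to a compound concentration series in a 10-day proliferation assay, and an anti-proliferative IC50 was derived. Values are the mean of three biological replicates.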
# HT-1376 = experiment: Antiproliferative activity against human HT-1376 cells after 10 days; settings: HT-1376, 240 h; method in brief: as §2
# HT-29 = experiment: Antiproliferative activity against human HT-29 cells after 10 days; settings: HT-29, 240 h; method in brief: as §2
# [4] = Antiproliferative activity against human HUH-6-clone5 cells after 10 days; settings: HUH-6-clone5, 240 h; method in brief: as §2
# HuP-T4 = experiment: Antiproliferative activity against human HuP-T4 cells after 10 days; settings: HuP-T4, 240 h
# Method in brief: (§3)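 Broad cancer cell line panel (Eurofins Oncopanel, about 240 lines; mycoplasma negative, STR verified) grown in 2D culture and exposed to compound in a 10-day proliferation assay. The top concentration was 10 μM for the SMYD2 inhibitor series and 25 μM for the SMYD3 inhibitor. The proliferative IC50 is taken from concentration-response data, each value the mean of three biological replicates.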
# J82 = experiment: Antiproliferative activity against human J82 cells after 10 days; settings: J82, 240 h; method in brief: as §3
# [5] = Antiproliferative activity against human KHOS-240S cells after 10 days; settings: 240 h; method in brief: as §3
# LS-1034 = experiment: Antiproliferative activity against human LS1034 cells after 10 days; settings: LS-1034, 240 h; method in brief: as §3
# LS174T = experiment: Antiproliferative activity against human LS174T cells after 10 days; settings: 240 h; method in brief: as §3
# Malme-3M = experiment: Antiproliferative activity against human Malme-3M cells after 10 days; settings: 240 h; method in brief: as §3
# MDA-MB-231 = experiment: Antiproliferative activity against human MDA-MB-231 cells after 10 days; settings: MDA-MB-231, 240 h; method in brief: as §3
# MEG-01 = experiment: Antiproliferative activity against human MEG-01 cells after 10 days; settings: MEG-01, 240 h; method in brief: as §3
# MeWo = experiment: Antiproliferative activity against human MeWo cells after 10 days; settings: 240 h; method in brief: as §3
# MIA PaCa-2 = experiment: Antiproliferative activity against human Mia PaCa-2 cells after 10 days; settings: MIA PaCa-2, 240 h; method in brief: as §3
# MOLT-3 = experiment: Antiproliferative activity against human MOLT-3 cells after 10 days; settings: MOLT-3, 240 h; method in brief: as §3
# NCI-H520 = experiment: Antiproliferative activity against human NCI-H520 cells after 10 days; settings: NCI-H520, 240 h; method in brief: as §3
# [6] = Antiproliferative activity against human OE21 cells after 10 days; settings: OE21, 240 h; method in brief: as §3
# PANC-1 = experiment: Antiproliferative activity against human PANC-1 cells after 10 days; settings: PANC-1, 240 h; method in brief: as §3
# PC-3 = experiment: Antiproliferative activity against human PC-3 cells after 10 days; settings: PC-3, 240 h; method in brief: as §3
# Raji = experiment: Antiproliferative activity against human Raji cells after 10 days; settings: 240 h
# Ramos = experiment: Antiproliferative activity against human Ramos cells after 10 days; settings: 240 h
# RD = experiment: Antiproliferative activity against human RD cells after 10 days; settings: 240 h; method in brief: as §3
# SCC-9 = experiment: Antiproliferative activity against human SCC-9 cells after 10 days; settings: SCC-9, 240 h
# SHP77 = experiment: Antiproliferative activity against human SHP77 cells after 10 days; settings: SHP77, 240 h
# SK-NEP-1 = experiment: Antiproliferative activity against human SK-NEP-1 cells after 10 days; settings: SK-NEP-1, 240 h
# SNB-19 = experiment: Antiproliferative activity against human SNB-19 cells after 10 days; settings: SNB-19, 240 h
# SW1088 = experiment: Antiproliferative activity against human SW1088 cells after 10 days; settings: SW1088, 240 h
# SW13 = experiment: Antiproliferative activity against human SW13 cells after 10 days; settings: SW13, 240 h
# SW1417 = experiment: Antiproliferative activity against human SW1417 cells after 10 days; settings: SW1417, 240 h
# SW48 = experiment: Antiproliferative activity against human SW48 cells after 10 days; settings: SW48, 240 h
# SW872 = experiment: Antiproliferative activity against human SW872 cells after 10 days; settings: SW872, 240 h
# SW 954 = experiment: Antiproliferative activity against human SW 954 cells after 10 days; settings: SW 954, 240 h
# T98G = experiment: Antiproliferative activity against human T98G cells after 10 days; settings: 240 h
# UMUC3 = experiment: Antiproliferative activity against human UM-UC-3 cells after 10 days; settings: UMUC3, 240 h
structure (smiles),measurement,setting,value
Cc1cn(CCN2CCN(c3ccccc3-c3cc(C#N)cc(C(=O)NCCCN4CCCC4)c3)CC2)c2ccccc12,IC50,CWR22R,1060 nM
same,IC50,ARH-77,780 nM
same,IC50,BeWo,2880 nM
same,IC50,BT-20,3350 nM
same,IC50,[1],2360 nM
same,IC50,[2],1270 nM
same,IC50,COR-L105,1110 nM
same,IC50,DOHH-2,263 nM
same,IC50,EB-3,329 nM
same,IC50,EFM-19,2680 nM
same,IC50,ES-2,1320 nM
same,IC50,G-402,2190 nM
same,IC50,[3],2440 nM
same,IC50,Hs 294T,2480 nM
same,IC50,Hs-578T,6140 nM
same,IC50,Hs 695T,6650 nM
same,IC50,Hs746T,4290 nM
same,IC50,HT1197,1560 nM
same,IC50,HT-1376,2350 nM
same,IC50,HT-29,1260 nM
same,IC50,[4],1340 nM
same,IC50,HuP-T4,3480 nM
same,IC50,J82,3150 nM
same,IC50,[5],1310 nM
same,IC50,LS-1034,2900 nM
same,IC50,LS174T,1470 nM
same,IC50,Malme-3M,2400 nM
same,IC50,MDA-MB-231,1070 nM
same,IC50,MEG-01,1280 nM
same,IC50,MeWo,1980 nM
same,IC50,MIA PaCa-2,2030 nM
same,IC50,MOLT-3,1360 nM
same,IC50,NCI-H520,2700 nM
same,IC50,[6],1060 nM
same,IC50,PANC-1,2870 nM
same,IC50,PC-3,2770 nM
same,IC50,Raji,1590 nM
same,IC50,Ramos,1040 nM
same,IC50,RD,954 nM
same,IC50,SCC-9,1180 nM
same,IC50,SHP77,1650 nM
same,IC50,SK-NEP-1,3180 nM
same,IC50,SNB-19,2520 nM
same,IC50,SW1088,1180 nM
same,IC50,SW13,2680 nM
same,IC50,SW1417,3230 nM
same,IC50,SW48,1350 nM
same,IC50,SW872,2530 nM
same,IC50,SW 954,4070 nM
same,IC50,T98G,5870 nM
same,IC50,UMUC3,2910 nM
O=C(NC1CN(Cc2cnn(Cc3ccccc3)c2)C1)c1cn(C2CC2)nn1,IC50,CWR22R,> 10000 nM
same,IC50,ARH-77,> 10000 nM
same,IC50,BeWo,> 10000 nM
same,IC50,BT-20,> 10000 nM
same,IC50,[1],> 10000 nM
same,IC50,[2],> 10000 nM
same,IC50,COR-L105,> 10000 nM
same,IC50,DOHH-2,> 10000 nM
same,IC50,EB-3,> 10000 nM
same,IC50,EFM-19,> 10000 nM
same,IC50,ES-2,> 10000 nM
same,IC50,G-402,> 10000 nM
same,IC50,[3],> 10000 nM
same,IC50,Hs 294T,> 10000 nM
same,IC50,Hs-578T,> 10000 nM
same,IC50,Hs 695T,> 10000 nM
same,IC50,Hs746T,> 10000 nM
same,IC50,HT1197,> 10000 nM
same,IC50,HT-1376,> 10000 nM
same,IC50,HT-29,> 10000 nM
same,IC50,[4],> 10000 nM
same,IC50,HuP-T4,> 10000 nM
same,IC50,J82,> 10000 nM
same,IC50,[5],> 10000 nM
same,IC50,LS-1034,> 10000 nM
same,IC50,LS174T,> 10000 nM
same,IC50,Malme-3M,> 10000 nM
same,IC50,MDA-MB-231,> 10000 nM
same,IC50,MEG-01,> 10000 nM
same,IC50,MeWo,> 10000 nM
same,IC50,MIA PaCa-2,> 10000 nM
same,IC50,MOLT-3,> 10000 nM
same,IC50,NCI-H520,> 10000 nM
same,IC50,[6],3400 nM
same,IC50,PANC-1,> 10000 nM
same,IC50,PC-3,> 10000 nM
same,IC50,Raji,> 10000 nM
same,IC50,Ramos,> 10000 nM
same,IC50,RD,> 10000 nM
same,IC50,SCC-9,> 10000 nM
same,IC50,SHP77,> 10000 nM
same,IC50,SK-NEP-1,> 10000 nM
same,IC50,SNB-19,> 10000 nM
same,IC50,SW1088,> 10000 nM
same,IC50,SW13,> 10000 nM
same,IC50,SW1417,> 10000 nM
same,IC50,SW48,> 10000 nM
same,IC50,SW872,> 10000 nM
same,IC50,SW 954,> 10000 nM
same,IC50,T98G,> 10000 nM
same,IC50,UMUC3,> 10000 nM
